Measured values reported in ChEMBL document CHEMBL3813647, “Discovery of an Orally Active and Liver-Targeted Prodrug of 5-Fluoro-2'-Deoxyuridine for the Treatment of Hepatocellular Carcinoma” (J Med Chem, 2016).

Tests used:
[1] = tested on: Liver; assay: AUC (infinity) in Sprague-Dawley rat liver assessed as FDUR formation at 52.17 mg/kg administered through oral gavage measured up to 24 hrs by HPLC-MS/MS analysis; type: ADME, organism-based; parameters: dose 52.17 mg/kg, route oral, time infinity; conditions: in vivo
Summary of the method: (§1)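 Male Sprague-Dawley rats (220 ± 20 g), single gavage of 0.096 mmol/kg. FDUR was dosed in H2O; the prodrugs were dosed in 20% hydroxypropyl-β-cyclodextrin. n = 3 per time point, sampled at 0.25–24 h. Plasma (EDTA-K2, cardiac puncture) and freeze-clamped liver were homogenized in 20 mM EDTA-K2/70% MeOH. Analytes measured by HPLC-MS/MS in ESI negative mode.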

[2] = Ratio of FDUR AUC (infinity) in Sprague-Dawley rat liver to FDUR AUC (infinity) in Sprague-Dawley rat plasma at 52.17 mg/kg administered through oral gavage; type: ADME, organism-based; conditions: other tissue
[3] = tested on: Liver; assay: AUC (infinity) in Sprague-Dawley rat liver assessed as FdUMP formation at 52.17 mg/kg administered through oral gavage measured up to 24 hrs by HPLC-MS/MS analysis; type: ADME, organism-based; parameters: dose 52.17 mg/kg, route oral, time infinity; conditions: in vivo; summary of the method: as §1
[4] = tested on: H22; assay: Antitumor activity against mouse H22 cells implanted in KM mouse assessed as tumor growth inhibition at 260 mg/kg administered daily through oral gavage after 8 days; type: functional; conditions: 192 h
Summary of the method: (§2)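 Syngeneic H22 hepatoma: 2 × 10⁶ cells injected s.c. in the axilla (0.9% saline) of female KM mice, n = 10 per group. From day 2, daily oral gavage for 8 days. Test agent given in 35% PEG400; sorafenib suspended in 0.5% CMC-Na. Tumor weight taken on day 8; inhibition rate calculated versus the vehicle group.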

[5] = Half life in dog plasma by HPLC-MS/MS analysis; type: ADME, cell-free, Canis lupus familiaris
Summary of the method: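 Compound at 1 μg/mL final in dog or human plasma, 37 °C. Sampled at 0–24 h and quenched with ice-cold MeOH containing internal standard. Parent measured by LC-MS/MS in ESI negative mode; t1/2 calculated from percent remaining versus 0 h.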

[6] = tested on: Liver; assay: Drug metabolism in Sprague-Dawley rat liver S9 fraction assessed as (S)-2-((R)-(((2R,3S,5R)-5-(5-fluoro-2,4-dioxo-3,4-dihydropyrimidin-1(2H)-yl)-3-hydroxytetrahydrofuran-2-yl)methoxy)(2-methylbenzyloxy)phosphorylamino)propanoate formation at 20 ug/mL after 20 mins by HPLC-MS/MS analysis in absence of NADPH; type: ADME; conditions: s9, 20 min
Summary of the method: (§3)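 Rat liver S9 (10 mg/mL) incubated with compound at 20 μg/mL. Parent, intermediate A and FdUMP followed over time by HPLC-MS/MS. Negative control run without NADPH.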

[7] = tested on: H22; assay: Antitumor activity against mouse H22 cells implanted in KM mouse assessed as tumor growth inhibition at 130 mg/kg administered daily through oral gavage after 8 days; type: functional; conditions: 192 h; summary of the method: as §2
[8] = tested on: Plasma; assay: Cmax in Sprague-Dawley rat plasma assessed as (S)-2-((R)-(((2R,3S,5R)-5-(5-fluoro-2,4-dioxo-3,4-dihydropyrimidin-1(2H)-yl)-3-hydroxytetrahydrofuran-2-yl)methoxy)(2-methylbenzyloxy)phosphorylamino) propanoate formation at 52.17 mg/kg administered through oral gavage measured up to 24 hrs by HPLC-MS/MS analysis; type: ADME, organism-based; parameters: dose 52.17 mg/kg, route oral; conditions: in vivo; summary of the method: as §1
[9] = tested on: Mus musculus; assay: Toxicity in KM mouse assessed as damage to kidney at 2 to 3 g/kg, administered through oral gavage after 15 days; conditions: in vivo, 360 h
[10] = tested on: Liver; assay: Drug metabolism in Sprague-Dawley rat liver S9 fraction assessed as FdUMP formation at 20 ug/mL preincubated for 5 mins followed by NADPH addition measured at 20 mins by HPLC-MS/MS analysis; type: ADME, subcellular; conditions: s9, 20 min; summary of the method: as §3
[11] = tested on: Mus musculus; assay: Toxicity in KM mouse implanted with mouse H22 cells assessed as body weight level at 260 mg/kg administered daily through oral gavage after 8 days (reference value: 21.7 to 22.3 g); type: organism-based; conditions: in vivo, 192 h
[12] = tested on: Liver; assay: Cmax in Sprague-Dawley rat liver assessed as FdUMP formation at 52.17 mg/kg administered through oral gavage measured up to 24 hrs by HPLC-MS/MS analysis; type: ADME, organism-based; parameters: dose 52.17 mg/kg, route oral; conditions: in vivo; summary of the method: as §1
[13] = tested on: Plasma; assay: Cmax in Sprague-Dawley rat plasma assessed as FDUR formation at 52.17 mg/kg administered through oral gavage measured up to 24 hrs by HPLC-MS/MS analysis; type: ADME, organism-based; parameters: dose 52.17 mg/kg, route oral; conditions: in vivo; summary of the method: as §1
[14] = tested on: Mus musculus; assay: Toxicity in KM mouse assessed as damage to lung at 2 to 3 g/kg, administered through oral gavage after 15 days; conditions: in vivo, 360 h
[15] = tested on: Liver; assay: Cmax in Sprague-Dawley rat liver assessed as 5-FU formation at 52.17 mg/kg administered through oral gavage measured up to 24 hrs by HPLC-MS/MS analysis; type: ADME, organism-based; parameters: dose 52.17 mg/kg, route oral; conditions: in vivo; summary of the method: as §1

## Cc1ccccc1CO[P@](=O)(N[C@@H](C)C(=O)OC(C)C)OC[C@H]1O[C@@H](n2cc(F)c(=O)[nH]c2=O)C[C@@H]1O
[1]
  AUC: 1541 ng·h/g
[2]
  Ratio AUC: 59.3
[3]
  AUC: 543 ng·h/g
[4]
  inhibition in vivo at 260 mg/kg: 72.5%
[5]
  half-life: > 1440 min
[6]
  Drug metabolism: metabolite_detected
[7]
  inhibition in vivo at 130 mg/kg: 61.7%
[8]
  Cmax: 234 ng/mL
[9]
  Activity: Non-toxic
[10]
  Drug metabolism: metabolite_detected
[11]
  Activity: 22.3 g
[12]
  Cmax: 340 ng/g
[13]
  Cmax: 17 ng/mL
[14]
  Activity: Non-toxic
[15]
  Cmax: 139 ng/g
